Assay results from different studies.
Compare with care: the assays were run in different laboratories.
Medium: plasma

Compound | host | route | dose | setting | bioavailability [%]
COc1cc2ccccc2cc1C(=O)NC(=S)Nc1ccc(-c2nc3ccccc3[nH]2)cc1 | mouse | oral | 5 mg/kg | – | < 1
CNC(=O)c1cc(OC)cc2c(N3CCc4c(cc(Cn5ccnc5)cc4-c4cn(C)nc4C(F)(F)F)C3=O)ccnc12 | male CD-1 mouse | oral | 50 mg/kg | – | 263
CC(C)(Nc1nc(-c2ccccn2)nc2ccccc12)c1ccccn1 | female BALB/c mouse | oral | 50 mg/kg | – | 102
Cc1c(C(=O)Nc2ccc(F)c(Cl)c2)sc(N)c1C(N)=O | male CD-1 mouse | oral | 10 mg/kg | – | 46
N#C[C@@]1(c2ccc3c(N)ncnn23)O[C@H](CO)[C@@H](O)[C@H]1O | male CD-1 mouse | oral | 10 mg/kg | – | 57
CCc1ccc(Cc2cc([C@@H]3O[C@H](CO)[C@@H](O)[C@H](O)[C@H]3O)cc3c2CCC3)cc1 | male C57BL/6 mouse | oral | 0.3 mg/kg | – | > 100
CC(C)(C)c1cc(NC(=O)Nc2ccc(Oc3ccnc4[nH]c(=O)cnc34)cc2F)n(-c2ccccc2)n1 | BALB/c mouse | oral | 10 mg/kg | – | 54
O=C1Nc2cc(F)cc(F)c2C(=O)CCc2ccccc21 | male Swiss mouse | oral | – | – | ~20
C=CC(=O)N1CC2CC(n3nc(-c4ccc(C(=O)Nc5ccccn5)cc4)c4c(N)ncnc43)CC2C1 (centres unmarked) | male BALB/c mouse | oral | 3 mg/kg | – | 47
COc1ccc2nccc(N3CCc4c(cc(Cn5ccnc5)cc4-c4cn(C)nc4C(F)(F)F)C3=O)c2c1 | male CD-1 mouse | oral | 50 mg/kg | – | 110
O=C(NCC1CC1)c1cc(N2CC[C@H](O)C2)nc(N2CCC[C@@H](c3ccccc3)C2)n1 | mouse | oral | 10 mg/kg | – | 25
Cc1ccc2cncc(N3CCc4c(cc(Cn5ccnc5)cc4-c4cn(C)nc4C(F)(F)F)C3=O)c2c1 | male CD-1 mouse | oral | 10 mg/kg | – | 35
CC(C)c1cnn2c(NCc3ccccc3)cc(NC[C@H]3CCNC[C@@H]3O)nc12 | male CD-1 mouse | oral | 10 mg/kg | – | 30
Cc1nc2ccccc2n1Cc1ccc(C(=O)NO)cc1F | male CD-1 mouse | oral | 30 mg/kg | – | ~21
O=[N+]([O-])c1cccc2[nH]c(CNc3nc(N4CCOCC4)nc4c3ncn4-c3ccsc3)nc12 | mouse | intravenous | 1 mg/kg | – | 0
COc1nc(-c2cc(C)c(N[C@@H](C)c3c(F)cc(F)cc3F)nn2)ccc1-n1cnc(C)c1 | male CD-1 mouse | oral | 5 mg/kg | single dose | 63.7
N#Cc1ccc(/C=C/c2nc3ccccc3c(=O)n2-c2cccc(C(=O)O)c2)cc1 | mouse | oral | 10 mg/kg | single dose | 50
COc1cc(N2CCN(C)CC2)ccc1Nc1ncc2c(n1)N(C)c1ccccc1C(=O)N2CC(F)(F)F | male Swiss mouse | oral | 10 mg/kg | – | 81
Nc1ccc(-c2ccc3ncc4ccc(=O)n(-c5cccc(C(F)(F)F)c5)c4c3c2)cn1 | male Swiss mouse | oral | 10 mg/kg | – | 54
CC(C)(NC(=O)O[C@@H]1CN2CCC1CC2)c1csc(-c2ccc(F)cc2)n1 | CD-1 mouse | oral | 10 mg/kg | – | 74
CCc1cc(C(=O)NC)c2nccc(N3CCc4c(cc(Cn5ccnc5)cc4-c4cn(C)nc4C(F)(F)F)C3=O)c2c1 | male CD-1 mouse | oral | 50 mg/kg | – | 175
O=C(Nc1nccs1)C(c1cc(F)ccc1O)N1Cc2ccccc2C1=O (centres unmarked) | mouse | oral | 20 mg/kg | – | 26
N[C@@H](CSSC[C@H](N)C(=O)O)C(=O)O | Kunming mouse | oral | 25 mg/kg | – | 18.6
CC[C@H](C)[C@@H]1NC(=O)[C@@](C)(NC(=O)[C@H](CCCNC(=N)N)NC(=O)[C@H](CC(C)C)NC(=O)[C@@H](NC(=O)[C@H](CCC(N)=O)NC(=O)[C@H](CC(C)C)NC(C)=O)[C@@H](C)O)CCCC=CCCC[C@@](C)(C(=O)N[C@@H](CC(C)C)C(=O)N[C@@H](Cc2ccc3ccccc3c2)C(N)=O)NC(=O)[C@H](CCCNC(=N)N)NC(=O)[C@H](CCC(N)=O)NC1=O | male BALB/c mouse | intraperitoneal | 5 mg/kg | – | 81.1
CCc1cc(OC)c2nccc(N3CCc4c(cc(Cn5ccnc5)cc4-c4cn(C)nc4C(F)(F)F)C3=O)c2c1 | male CD-1 mouse | oral | 50 mg/kg | – | 194
OC[C@H]1O[C@@H](c2ccc(Cl)c(Cc3ccc(O[C@H]4CCOC4)cc3)c2)[C@H](O)[C@@H](O)[C@@H]1O | CD-1 mouse | oral | 10 mg/kg | – | 25.6
